Most compounds without a hit are left out; they make up all but 5.2% or so of the library.
tolC growth inh: blocks growth of E. coli BW25113 tolC mutant | AID 573 | growth inhibition, % at 10 µM (by protocol) | OD615 | hit rate 2.2% among 65,000;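 active means growth inhibition at or above a cutoff equal to the mean over every tested compound plus 3 SD, cut at about 60% in these data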;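 further: growth measured after 20 h incubation at 37 °C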
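test system = E. coli BW25113 ΔtolC::kan bacteria | medium = LB with kanamycin 50 µg/mL | signal = OD at 615 nm | schedule = 37 °C, 20 h exposure | evaluation = % inhibition of E. coli growth | compound dosing = one dose of 10 µM final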
M1 antagonist: antagonists of rat M1 muscarinic receptor | P08482 | CHO-M1 cells, Fluo-4 calcium, ACh EC80 antagonist mode; active compounds read low | B-score at 10 µM | hit rate 3.4% among 64,000;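 active means calcium fluorescence response, raw or row-and-column corrected B-score, differing from the plate sample mean either way at a set confidence level, mostly lower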
M1 agonist: activates the M1 muscarinic receptor; CHO-M1 cells, Fluo-4 calcium fluorescence, agonist mode; active compounds read high; B-score at 10 µM; hit rate 3% among 64,000; AID 626;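 active means fluorescence rise, raw or as B-score row- and column-corrected plate score, outside the 99.7% band of its plate's samples, either direction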
WNV NS2B-NS3 inh: inhibitors of West Nile virus NS2B-NS3 protease; WNV NS2B-NS3 protease, fluorogenic substrate Ex360/Em465; active compounds read low; z-score (test concentration not listed); hit rate 0.18% among 65,000; AID 577; in the data active means z-score below about -3
Target sequence (P06935 1371-1501 limits assumed): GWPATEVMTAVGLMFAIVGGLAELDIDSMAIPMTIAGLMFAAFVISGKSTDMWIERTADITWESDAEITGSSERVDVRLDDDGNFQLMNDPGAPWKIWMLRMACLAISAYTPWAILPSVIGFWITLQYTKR
Target sequence (P06935 1502-1679 limits assumed): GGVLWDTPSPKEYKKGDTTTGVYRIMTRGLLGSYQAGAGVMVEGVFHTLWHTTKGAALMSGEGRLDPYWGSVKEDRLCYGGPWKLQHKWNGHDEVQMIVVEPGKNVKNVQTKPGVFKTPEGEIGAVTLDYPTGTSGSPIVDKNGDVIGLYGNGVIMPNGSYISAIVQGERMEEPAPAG
E coli WT exp: growth inhibitors of E. coli BW25113 wild type; OD600 absorbance; growth inhibition, % at 100 µM; hit rate 0.15% among 98,000; AID 710;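 active means growth inhibition above about 50% at one test dose, limit read from the data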;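 further: growth measured after 20 h incubation at 37 °C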
AP ELISA ortho: alternative pathway complement inhibition, orthogonal assay; Human serum alternative complement pathway, LPS-coated ELISA, C3 deposition; tested in compound mixtures; inhibition, % at 5 µM; hit rate 0.08% among 62,000; AID 1235;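 active means inhibition above 30% in each of the two pooled mixtures holding the compound, so the lower value exceeds 30%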;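 further: 0% = serum in Mg-EGTA without compound and 100% = EDTA serum blank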
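Assay system: Human serum alternative complement pathway, C3 deposition on LPS-coated wells | Incubation: 1 h serum-compound exposure at 37 °C | Doses: 5 µM per compound in ten-compound mixtures | Read-out: Percent inhibition | Technique: ELISA with HRP anti-human C3 antibody, TMB substrate, absorbance 450 nm | Replication: Two pool placements per compound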
M1 agonist conf: confirmation of rat M1 muscarinic receptor agonists. shares compounds with M1 agonist. hit rate 19% among 1,700. AID 1488. CHO-M1 cells, Fluo-4 calcium fluorescence, agonist mode; actives lie on both sides. fluorescence change (max-min) at 10 µM;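 active means fluorescence change differs from the solvent-only DMSO control mean at a set confidence level in both duplicate runs; inconclusive means differs from solvent-only control mean in just one of two runs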;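 further: an EC20 dose of acetylcholine follows compound addition during the same imaging run; raw fluorescence intensity difference in instrument units with no normalization to controls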
M4 agonist ctr: counter-screen for M1 agonists: activity at rat M4 receptor. shares compounds with M1 agonist. CHO M4/Gqi5 cells, Fluo-4 calcium fluorescence, agonist mode; actives lie on both sides. fluorescence change (max-min) at 10 µM. hit rate 9% among 1,700;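 active means fluorescence change differing from the plate's solvent-only control wells at 99.7% confidence in both duplicates, whether higher or lower; inconclusive means differs from solvent controls in only one of two duplicates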
Starred values were filed as active, the others as inactive; ? = inconclusive; / = not tested or not shown.

SMILES | tolC growth inh | M1 antagonist | M1 agonist | WNV NS2B-NS3 inh | E coli WT exp | AP ELISA ortho | M1 agonist conf | M4 agonist ctr
O=C(NCCO)c1ccccc1O | / | / | / | / | 2 | / | / | /
CCCn1c(SCC#N)nc2c(c1=O)C1(CCCC1)Cc1ccccc1-2 | 2 | 0.12 | 0.65 | 1.7 | -38 | / | / | /
CC(=O)c1cccc(-n2nnnc2SCC(=O)Nc2cccc(NC(=O)c3ccco3)c2)c1 | 19 | -0.13 | 3.6* | 0.03 | -9 | -4 | -28 | ?
Oc1ccc(-c2nc3ccccn3c2NCc2ccc3c(c2)OCO3)cc1 | 13 | -2.6 | 4* | -0.15 | -4 | -4 | -4.7 | -23
Cc1c(C(=O)OCCOC(C)C)[nH]c2c1C(=O)CC(c1ccco1)C2 (stereo not given) | 3 | -2* | 6.7* | -0.97 | 6 | 7 | ? | -80*
CCc1ccc(Cn2nnc(C(=O)NCc3ccccc3OC)c2N)cc1 | 4 | 0.14 | 2.2* | 1.3 | -7 | 13 | -29 | -23
CN1CCN(Cc2ccc(OCc3ccccc3)cc2)CC1 | -10 | -1.1 | -1.2 | -0.47 | -4 | 7 | / | /
CCOc1ccc(C2C=C(c3ccc(F)cc3)Nc3ncnn32)cc1 (stereo not given) | 12 | -0.6 | 25* | 0.67 | -12 | -5 | 146* | 94
Cc1cnn(-c2ccc3nnc(-c4ccc(Cl)cc4)n3n2)c1 | / | / | / | / | 1 | / | / | /
O=C(NCc1ccccn1)C1CCN(S(=O)(=O)N2CCCC2)CC1 | -3 | -1.1 | 0.65 | -0.21 | 1 | 5 | / | /
CCCCc1cc(O)c(CCCC)c(O)c1 | 63* | -3.3* | 37* | -0.75 | 42 | 10 | 275* | 320*
O=C(CCCOc1ccccc1)N1CCN(c2ccccn2)CC1 | -5 | -0.82 | -0.2 | 0.19 | 0 | 5 | / | /
COc1ccc(OCCC(=O)Nc2cc(C)on2)cc1 | -2 | 0.68 | -0.03 | -0.86 | 15 | 15 | / | /
NC(=O)CC(O)c1cccc(Cl)c1 (stereo not given) | -21 | 0.2 | 0.11 | 1.4 | 3 | 1 | / | /
CCC1CCCCN1C(=O)CSc1nnc(-c2c[nH]c3ccccc23)o1 (stereo not given) | 23 | 0.59 | 0.35 | 0.83 | -11 | -11 | / | /
CC1CCC(C(C)C)C(OC(=O)CSc2nccc(=O)[nH]2)C1 (stereo not given) | / | / | / | / | -4 | / | / | /
COc1ccc(OC)c(C(=O)CN2CCN(S(=O)(=O)c3ccc(Br)cc3)CC2)c1 | -4 | 0.41 | 28* | 1.6 | -2 | -3 | -25 | -21
O=C(c1ccccc1CCc1ccccc1)N1CCOCC1 | 1 | -0.36 | -0.48 | -0.17 | -7 | 3 | / | /
COc1cccc(C(=O)N2CCN(C3CCC(c4ccccc4)CC3)CC2)c1OC (stereo not given) | 14 | -3.1* | 18* | -0.92 | 14 | 12 | ? | -40
Cc1onc(-c2ccccc2Cl)c1C(=O)Nc1ccc(-c2cn3cccnc3n2)cc1 | -11 | 0.42 | 4.4* | 0.65 | -1 | 5 | -7.3 | -9.8
CC(=O)c1c(C)[nH]c(C(=O)CSc2nnc(-c3ccco3)n2Cc2ccccc2)c1C | 14 | -0.94 | 2.6* | -0.24 | -1 | -4 | -6.6 | -34
CSCc1nnc(NC(=O)c2ccc(S(=O)(=O)N(CC(C)C)CC(C)C)cc2)o1 | 99* | 0.44 | -0.86 | -0.83 | 3 | 6 | / | /
Cc1ccccc1C(=O)N1CCN(c2ccc(NC(=O)c3ccco3)cc2Cl)CC1 | 23 | -0.18 | 2.9* | -0.39 | -10 | 14 | ? | -94
Cc1cc2ccccc2c(=O)n1CC(=O)NCc1ccco1 | / | / | / | / | 4 | / | / | /
c1ccc(-n2ncc3c2ncn2cnnc32)cc1 | -9 | -0.77 | 27* | -2.1 | 8 | 14 | -9.5 | -33
SMILES | tolC growth inh | M1 antagonist | M1 agonist | WNV NS2B-NS3 inh | E coli WT exp | AP ELISA ortho | M1 agonist conf | M4 agonist ctr
CCn1c(SCC(=O)Nc2ccccc2N2CCCCC2)nc2c1c(=O)n(C)c(=O)n2C | 34 | -1.3 | 2* | -0.31 | 2 | -3 | -17 | -13
COc1ccc(S(=O)(=O)N(Cc2ccccc2)Cc2nc(-c3ccccc3)no2)cc1 | 28 | -0.74 | 23* | -0.34 | -14 | 13 | 5.4 | -41
Cc1nc(SCC(=O)N2CCC(C(N)=O)CC2)n[nH]1 | -7 | -0.18 | 3.9* | 1.3 | -2 | -14 | ? | -45
CCOc1ccc(NC2=NC(C(=O)NCc3ccccc3)CC(=O)N2)cc1 (stereo not given) | -9 | 0.49 | -0.66 | -1.2 | -2 | -8 | / | /
C=CCn1c(NCCc2ccccc2)nc2c1c(=O)n(C)c(=O)n2C | -6 | -0.93 | 6.5* | 1.9 | 4 | / | 25 | -29
Cc1ccccc1OCc1nc(-c2ccc(-n3cccc3)cc2)no1 | -8 | 0.43 | -2.3 | -0.23 | -7 | 9 | / | /
CC(C)CCN(C(=O)CNC(=O)c1ccco1)C(C(=O)NC1CCCCC1)c1ccco1 (stereo not given) | 15 | 1.5 | -0.5 | -0.6 | 0 | -2 | / | /
CCOC(=O)CC(=O)CSc1nc2c(c(C)c1C#N)CCC2 | -18 | -1.2 | -2.9* | -0.03 | 2 | 8 | -8 | -27
Cc1nc2sc(C(c3ccc(Cl)cc3)N3CCN(c4ccccc4F)CC3)c(O)n2n1 (stereo not given) | 16 | -0.89 | -0.019 | 1.8 | -12 | -5 | / | /
O=C(CSCc1nc2ccccc2[nH]1)N1CCN(c2cccc(Cl)c2)CC1 | 30 | -1.7 | 8* | -0.26 | -5 | 0 | -22 | -32
COc1ccc(OC)c(C(=O)CSc2nccc(-c3ccc(Br)cc3)n2)c1 | / | / | / | / | -9 | / | / | /
CC(=O)c1c(C)[nH]c(C(=O)OCCCCN2C(=O)c3ccccc3C2=O)c1C | 22 | -2.4* | 6.4* | 0.99 | -11 | -4 | 0.55 | -88*
O=C(OCC#CCSc1nnc(-c2cccc3ccccc23)o1)c1cccs1 | 25 | -1.1 | 18* | 0.46 | -28 | 0 | ? | -30
COCCNC(=O)c1c(N)n(CCC2=CCCCC2)c2nc3ccccc3nc12 | -2 | 0.78 | 6.2* | 0.15 | -6 | 8 | 5.8 | -8.2
CCc1cc2c(-c3ccccc3)cc(=O)oc2c(CN2CCOCC2)c1O | 31 | -0.94 | 15* | -0.75 | -6 | 10 | 42 | 17

Source: PubChem BioAssay
